Results reported in ChEMBL document CHEMBL1153955, “Indolylarylsulfones bearing natural and unnatural amino acids. Discovery of potent inhibitors of HIV-1 non-nucleoside wild type and resistant mutant strains reverse transcriptase and coxsackie B4 virus” (J Med Chem, 2009).

Tests used:
Sindbis virus = test: Antiviral activity against Sindbis virus in african green monkey Vero cells assessed as protection against virus-induced cytopathicity; format: functional, organism-based
Method in brief: (§1)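 Confluent cell monolayers inoculated with 100 CCID₅₀ virus. After 1-2 h adsorption, residual virus removed and cultures incubated with varying compound concentrations. Cytopathicity scored once it reached completion in untreated infected controls. EC₅₀ = dose reducing virus-induced cytopathogenicity by 50%.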

Influenza A virus H3N2 [1] = test: Antiviral activity against influenza H3N2 virus in MDCK cells assessed as reduction of virus-induced cytopathicity by visual cytopathic effect scoring method; format: functional, organism-based
Felid alphaherpesvirus 1 = test: Antiviral activity against Feline herpesvirus in feline […] cells assessed as inhibition of virus-induced cytopathicity; format: functional, organism-based
[2] = biological target: Human immunodeficiency virus type 1 reverse transcriptase (Human immunodeficiency virus 1, UniProt Q72547, Y181I); test: Inhibition of HIV1 reverse transcriptase p66/p51 Y181I mutant; conditions: read-out: IC50
Method in brief: (§2)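 Substrate was 0.5 µg poly(rA)/oligo(dT) 10:1 (0.3 µM 3′-OH ends) with 10 µM [³H]dTTP, at 37 °C. Acid-precipitable radioactivity was counted on GF/C filters after TCA washes.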

Coxsackievirus B4 [3] = test: Antiviral activity against Coxsackievirus B4 in african green monkey Vero cells assessed as protection against virus-induced cytopathicity; format: functional, organism-based; conditions: Enterovirus B; method in brief: as §1
[4] = Cytotoxicity against MDCK cells by MTS assay; format: cell-based, Canis lupus familiaris; conditions: dog
Influenza A virus H3N2 [5] = test: Antiviral activity against influenza H3N2 virus in MDCK cells assessed as reduction of virus-induced cytopathicity by MTS method; format: functional, organism-based
Feline coronavirus = test: Antiviral activity against Feline coronavirus in feline […] cells assessed as inhibition of virus-induced cytopathicity; format: functional, organism-based; conditions: Alphacoronavirus 1
Punta Toro virus = test: Antiviral activity against Punta Toro virus in african green monkey Vero cells assessed as protection against virus-induced cytopathicity; format: functional, organism-based; method in brief: as §1
Influenza B virus [6] = test: Antiviral activity against influenza B virus in MDCK cells assessed as reduction of virus-induced cytopathicity by visual cytopathic effect scoring method; format: functional, organism-based
[7] = tested on: Vesicular stomatitis virus; test: Antiviral activity against VSV in human HEL cells assessed as protection against virus-induced cytopathicity; format: functional, organism-based
[8] = tested on: Human immunodeficiency virus 2; test: Antiviral activity against HIV2 ROD in human CEM cells assessed as protection against virus-induced cytopathicity after 4 days; format: functional, organism-based; conditions: Human immunodeficiency virus 2, ROD, CCRF-CEM, 96 h
Method in brief: (§3)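 CEM cells (~3 × 10⁵ cells/mL) infected with ~100 CCID₅₀ per mL of HIV-1 (IIIB) or HIV-2 (ROD), then seeded into wells containing compound dilutions. After 4 days at 37 °C, syncytium (giant cell) formation was examined microscopically. EC₅₀ = concentration protecting CEM cells from HIV cytopathicity by 50%.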

CCRF-CEM = test: Antiproliferative activity against human CEM cells after 3 days; format: cell-based; conditions: 72 h
Method in brief: (§4)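 Cells seeded at 5 × 10⁴ to 7.5 × 10⁴ cells/200 µL with or without serial compound dilutions; incubated at 37 °C for 2 days (L1210) or 3 days (Molt4/C8, CEM). Cell numbers counted with a Coulter counter. CC₅₀ = concentration reducing proliferation by 50% versus untreated controls, read from plots of cell number (% of control) against concentration. Means of at least two independent experiments.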

Human respirovirus 3 = test: Antiviral activity against Parainfluenza virus type 3 in african green monkey Vero cells assessed as protection against virus-induced cytopathicity; format: functional, organism-based; conditions: Human respirovirus 3, Vero; method in brief: as §1
Influenza B virus [9] = test: Antiviral activity against influenza B virus in MDCK cells assessed as reduction of virus-induced cytopathicity by MTS method; format: functional, organism-based
[10] = Antiproliferative activity against human Molt4/C8 cells after 3 days; format: cell-based; conditions: MOLT-4, 72 h; method in brief: as §4
[11] = tested on: Respiratory syncytial virus; test: Antiviral activity against RSV Long in human HeLa cells assessed as protection against virus-induced cytopathicity; format: functional, organism-based; method in brief: as §1
[12] = biological target: Human immunodeficiency virus type 1 reverse transcriptase (Human immunodeficiency virus 1, UniProt Q72547); test: Inhibition of HIV1 reverse transcriptase p66/p51; conditions: read-out: IC50
Vaccinia virus = test: Antiviral activity against Vaccinia virus Lederle in human HEL cells assessed as protection against virus-induced cytopathicity; format: functional, organism-based; conditions: Orthopoxvirus vaccinia
Influenza A virus [13] = test: Antiviral activity against influenza H1N1 virus in MDCK cells assessed as reduction of virus-induced cytopathicity by visual cytopathic effect scoring method; format: functional, organism-based
L1210 = test: Antiproliferative activity against mouse L1210 cells after 2 days; format: cell-based; conditions: L1210, 48 h; method in brief: as §4
[14] = biological target: Human immunodeficiency virus type 1 reverse transcriptase (Human immunodeficiency virus 1, UniProt Q72547, L100I); test: Inhibition of HIV1 reverse transcriptase p66/p51 L100I mutant; conditions: read-out: IC50; method in brief: as §2
[15] = Cytotoxicity against feline CRFK cells by MTS assay; format: cell-based, Felis catus; conditions: cat
Human alphaherpesvirus 2 = test: Antiviral activity against HSV2 G in human HEL cells assessed as protection against virus-induced cytopathicity; format: functional, organism-based; conditions: Human alphaherpesvirus 2, strain G; method in brief: as §1
Coxsackievirus B4 [16] = test: Antiviral activity against Coxsackievirus B4 in human HeLa cells assessed as protection against virus-induced cytopathicity; format: functional, organism-based; conditions: Enterovirus B; method in brief: as §1
Human alphaherpesvirus 1 [17] = test: Antiviral activity against thymidine kinase deficient and acyclovir resistant HSV1 KOS in human HEL cells assessed as protection against virus-induced cytopathicity; format: functional, organism-based; conditions: Human alphaherpesvirus 1, KOS
[18] = Cytotoxicity against human HEL cells assessed as drug level causing microscopically detectable alteration of normal cell morphology after 3 days; format: cell-based
Influenza A virus [19] = test: Antiviral activity against influenza H1N1 virus in MDCK cells assessed as reduction of virus-induced cytopathicity by MTS method; format: functional, organism-based; conditions: Influenza A virus, H1N1, MDCK
[20] = Cytotoxicity against human HeLa cells assessed as drug level causing microscopically detectable alteration of normal cell morphology after 3 days; format: cell-based
Method in brief: (§5)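 Serial compound dilutions added to confluent HeLa or Vero monolayers. MCC = minimum concentration causing microscopically detectable alteration of cell morphology after 3 days of incubation.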

[21] = biological target: Human immunodeficiency virus type 1 reverse transcriptase (Human immunodeficiency virus 1, UniProt Q72547, K103N); test: Inhibition of HIV1 reverse transcriptase p66/p51 K103N mutant; conditions: read-out: IC50; method in brief: as §2
[22] = tested on: Human immunodeficiency virus 1; test: Antiviral activity against HIV1 3B in human CEM cells assessed as protection against virus-induced cytopathicity after 4 days; format: functional, organism-based; conditions: Human immunodeficiency virus 1, 3B, CCRF-CEM, 96 h; method in brief: as §3
[23] = Cytotoxicity against african green monkey Vero cells assessed as drug level causing microscopically detectable alteration of normal cell morphology after 3 days; format: cell-based; conditions: chlorocebus sabaeus; method in brief: as §5
[24] = tested on: Mammalian orthoreovirus 1; test: Antiviral activity against Reovirus 1 in african green monkey Vero cells assessed as protection against virus-induced cytopathicity; format: functional, organism-based; conditions: Mammalian orthoreovirus 1, Vero; method in brief: as §1
Human alphaherpesvirus 1 [25] = test: Antiviral activity against HSV1 KOS in human HEL cells assessed as protection against virus-induced cytopathicity; format: functional, organism-based; conditions: Human alphaherpesvirus 1, KOS
[26] = Cytotoxicity against MDCK cells assessed as drug level causing microscopically detectable alteration of normal cell morphology; format: cell-based, Canis lupus familiaris; conditions: dog
[27] = tested on: Vesicular stomatitis virus; test: Antiviral activity against VSV in human HeLa cells assessed as protection against virus-induced cytopathicity; format: functional, organism-based

Row | Structure (SMILES) | EC50 (Sindbis virus) [µM] | EC50 (Influenza A virus H3N2 [1]) [µM] | EC50 (Felid alphaherpesvirus 1) [µM] | IC50 [2] [µM] | EC50 (Coxsackievirus B4 [3]) [µM] | CC50 [4] [µM] | EC50 (Influenza A virus H3N2 [5]) [µM] | EC50 (Feline coronavirus) [µM] | EC50 (Punta Toro virus) [µM] | EC50 (Influenza B virus [6]) [µM] | EC50 [7] [µM] | EC50 [8] [µM] | IC50 (CCRF-CEM) [µM] | EC50 (Human respirovirus 3) [µM] | EC50 (Influenza B virus [9]) [µM] | IC50 [10] [µM] | EC50 [11] [µM] | IC50 [12] [µM] | EC50 (Vaccinia virus) [µM] | EC50 (Influenza A virus [13]) [µM] | further results
1 | Cc1cc(C)cc(S(=O)(=O)c2c(C(=O)NC(C)CC(N)=O)[nH]c3ccc([N+](=O)[O-])cc23)c1 (stereo not drawn) | > 20 | > 4 | > 20 | 11.9 | > 20 | > 100 | > 4 | > 20 | > 20 | > 4 | > 4 | > 10 | 36 | > 20 | > 4 | 41 | > 20 | 0.033 | > 4 | > 4 | IC50 (L1210): 37 µM; IC50 [14]: 0.191 µM; CC50 [15]: 21.1 µM; EC50 (Human alphaherpesvirus 2): > 4 µM; EC50 (Coxsackievirus B4 [16]): ≥ 20 µM; EC50 (Human alphaherpesvirus 1 [17]): > 4 µM; MCC at 72 h [18]: 20 µM; EC50 (Influenza A virus [19]): > 4 µM; MCC at 72 h [20]: 100 µM; IC50 [21]: 1.09 µM; EC50 [22]: 0.0051 µM; MCC at 72 h [23]: 100 µM; EC50 [24]: > 20 µM; EC50 (Human alphaherpesvirus 1 [25]): > 4 µM; MCC [26]: 20 µM; EC50 [27]: > 20 µM
2 | Cc1cc(C)cc(S(=O)(=O)c2c(C(=O)NC(C)C(N)=O)[nH]c3ccc(Cl)c(F)c23)c1 (stereo not drawn) | > 20 | > 4 | > 20 | 6.28 | 20 | 6.5 | > 4 | > 20 | > 20 | > 4 | > 20 | > 10 | 21 | > 20 | > 4 | 22 | > 4 | 0.062 | > 20 | > 4 | IC50 (L1210): 30 µM; IC50 [14]: 0.27 µM; CC50 [15]: 51.4 µM; EC50 (Human alphaherpesvirus 2): > 20 µM; EC50 (Coxsackievirus B4 [16]): > 4 µM; EC50 (Human alphaherpesvirus 1 [17]): > 20 µM; MCC at 72 h [18]: 100 µM; EC50 (Influenza A virus [19]): > 4 µM; MCC at 72 h [20]: 20 µM; IC50 [21]: 1.52 µM; EC50 [22]: 0.0037 µM; MCC at 72 h [23]: 100 µM; EC50 [24]: > 20 µM; EC50 (Human alphaherpesvirus 1 [25]): > 20 µM; MCC [26]: 20 µM; EC50 [27]: > 4 µM
3 | Cc1cc(C)cc(S(=O)(=O)c2c(C(N)=O)[nH]c3ccc(Cl)cc23)c1 | > 100 | > 100 | > 100 | 0.14 | > 100 | > 100 | > 100 | > 100 | > 100 | > 100 | > 100 | > 2 | 301 | > 100 | > 100 | 20 | > 100 | 0.0003 | > 100 | > 100 | IC50 (L1210): ≥ 500 µM; IC50 [14]: 0.06 µM; CC50 [15]: > 100 µM; EC50 (Human alphaherpesvirus 2): > 100 µM; EC50 (Coxsackievirus B4 [16]): > 100 µM; EC50 (Human alphaherpesvirus 1 [17]): > 100 µM; MCC at 72 h [18]: > 100 µM; EC50 (Influenza A virus [19]): > 100 µM; MCC at 72 h [20]: > 100 µM; IC50 [21]: 0.003 µM; EC50 [22]: 0.0011 µM; MCC at 72 h [23]: > 100 µM; EC50 [24]: > 100 µM; EC50 (Human alphaherpesvirus 1 [25]): > 100 µM; MCC [26]: > 100 µM; EC50 [27]: > 100 µM
